PMI act satM6P: PMI (human) activation, high substrate; P34949; coupled PMI enzyme assay, resazurin fluorescence, 20 min; hits give high values; 1 = untreated enzyme, 0 = substrate-free blank; activation factor at 20 µM; hit rate 0.34% among 190,000; AID 1216;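 active = activation factor of 2 or more at 20 µM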
Target sequence (P34949 whole entry, looked up): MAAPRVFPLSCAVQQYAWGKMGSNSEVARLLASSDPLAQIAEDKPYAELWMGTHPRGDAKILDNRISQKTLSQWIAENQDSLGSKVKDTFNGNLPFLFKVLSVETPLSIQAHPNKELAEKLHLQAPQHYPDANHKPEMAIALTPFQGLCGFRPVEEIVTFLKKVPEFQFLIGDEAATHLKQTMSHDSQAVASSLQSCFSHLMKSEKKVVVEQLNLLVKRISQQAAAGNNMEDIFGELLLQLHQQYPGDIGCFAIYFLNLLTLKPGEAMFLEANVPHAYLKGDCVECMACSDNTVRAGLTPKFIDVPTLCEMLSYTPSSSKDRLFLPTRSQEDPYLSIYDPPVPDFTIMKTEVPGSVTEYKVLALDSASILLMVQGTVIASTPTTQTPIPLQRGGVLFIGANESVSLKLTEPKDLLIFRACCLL
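Test system: human phosphomannose isomerase with PGI, G6PDH, diaphorase coupling enzymes; Amount: PMI at 15 ng/mL final; Reagent: Mannose-6-phosphate 1.0 mM (near-saturating) plus 0.22 mM NADP+; Timing: 20 min, room temperature; Technique: resorufin fluorescence at Ex 544/Em 590 nm; Dosing: 20 µM single dose.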
PTEN del growth: PTEN-deleted cell growth suppression. viability, % at 10 µM. HCT116 PTEN-null viability, CellTiter-Glo, 60 h; hits give low values. hit rate 1.2% among 140,000;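 active = viability at or below a set limit, 4 SD under the median of all tested compounds, cut at about 3.7% in these data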;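 note: PTEN knockout HCT116 line with beta catenin targeted HCT116 as companion control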
Lmaj promast: inhibitors of Leishmania major promastigote growth. AID 1063. inhibition, % at 10 µM. Leishmania major promastigotes, resazurin fluorescence viability. hit rate 9% among 200,000; in the data active = inhibition above about 50%;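 note: promastigotes grown with compound for 44 hours at 28 °C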
HCT116 bCat-KO: beta-catenin-lacking colon tumor cell growth suppression; viability, % at 10 µM; hit rate 1.5% among 140,000; HCT116 beta-catenin knockout viability, CellTiter-Glo, 60 h; hits give low values;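 active = viability at or under a set limit, the compound median less 4 SD, cut at about 6% in these data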
PMI activator: activators of human phosphomannose isomerase; activation factor at 20 µM; hit rate 0.005% among 190,000; P34949; purified human PMI, coupled resazurin fluorescence, 20 min; hits give high values; 1 = vehicle control, 0 substrate-free wells;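 active = activation factor of 2 or more at 20 µM, relative to plate controls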
A number is an active result; 0 = inactive; - = not tested or not shown. Shown are actives, neighbours in structure and some others; about 9.6% of the full set was active somewhere.

SMILES	PMI act satM6P	PTEN del growth	Lmaj promast	HCT116 bCat-KO	PMI activator
COc1cc(C(=O)OCC(=O)NC2CCS(=O)(=O)C2)ccc1OCc1c(C)noc1C (stereo not drawn)	0	0	0	0	0
CC1(C)CC(CCNS(=O)(=O)c2ccccc2)(c2ccccc2)CCO1 (stereo not drawn)	0	0	99.6	0	0
Nc1ccc(Nc2nc(-c3ccncc3)cs2)cc1	0	0	81	0	0
COc1cccc(CSc2nc3ccccc3cc2C=O)c1	0	0	97	0	0
O=[N+]([O-])c1cccc(/C=N/n2cnnc2)c1O	0	0	68	0	0
Cc1nc2ccc(Nc3ccncc3)cc2s1	0	-	0	-	0
Cc1c(C#N)c(NC(=O)CCl)n(Cc2cccs2)c1C	0	-	80	-	0
COC(=O)CN1C(=S)N(c2ccc(OC)cc2)C(=O)/C1=C/c1cccs1	0	0	69	0	0
COc1ccc(CNC(=S)N/N=C/c2ccncc2)cc1	0	0	54	0	0
COc1ccc(CNC(=O)c2c(C)oc3c2C(=O)c2ccccc2C3=O)cc1	0	1.3	0	1.3	0
COc1ccc(OC)c(S(=O)(=O)Nc2ccc(O)c3ccccc23)c1	0	2.0	100	1.8	0
Cc1noc(C)c1S(=O)(=O)N1CCC(Cc2ccccc2)CC1	0	0	0	0	0
CCN(CC)CCCN1C(=O)CSC1c1ccc([N+](=O)[O-])cc1 (stereo not drawn)	0	-	76	-	0
O=C(Nc1nc(-c2ccc(S(=O)(=O)N3CCCC3)cc2)cs1)c1cccs1	0	0	99.8	0	0
Cc1cc(C)c2nc(NNC(=O)c3ccc(S(=O)(=O)N4CCCCC4)cc3)sc2c1	0	0	89	0	0
CC(=O)c1cccc(N=Nc2c(-c3ccccc3)[nH]n(-c3ccccc3)c2=O)c1	0	-	0	-	0
Clc1ccc(CONc2ncnc3nonc23)c(Cl)c1	0	-	0	-	0
O=C(CSc1nnc(-c2ccncc2)o1)NCc1ccccc1Cl	0	0	0	0	0
C/C(=N\N=C(N)N)c1cccc([N+](=O)[O-])c1	0	0	64	0	0
COCCn1nnnc1C(c1ccc(O)c(OC)c1)N1CCc2ccccc2C1 (stereo not drawn)	0	0	0	0	0
N=c1ccccn1CC(O)COc1ccccc1 (stereo not drawn)	0	0	0	0	0
CC(C)SC1=NC(C)(C)C=C(/C=C/c2c(Cl)cccc2Cl)N1	0	0	100	0	0
CNC(=S)N(CCc1ccccc1)Cc1cc2cc(OC)c(OC)cc2[nH]c1=O	0	0	0	0	0
Cn1c(=O)c2c(-c3ccccc3F)c3c(nc2n(C)c1=O)-c1ccccc1C3O (stereo not drawn)	2.1	0	0	0	0
Cc1ccc(S(=O)(=O)c2c(N)n(CC3CCOC3)c3nc4ccccc4nc23)cc1 (stereo not drawn)	0	0	60	0	0
SMILES	PMI act satM6P	PTEN del growth	Lmaj promast	HCT116 bCat-KO	PMI activator
O=c1nc2n(c3ncccc13)CCCCC2	0	-	0	-	0
COc1ccc(N(C(=O)/C=C/C(=O)Nc2cc(C)on2)C(C(=O)NC2CCCC2)c2ccccc2C)cc1 (stereo not drawn)	0	0	97	0	0
Cc1cccc(-n2cc(-c3ccccc3)c3c(NN4CCOCC4)ncnc32)c1	0	0	63	0	0
C=CCOC(=O)C1=C(C)NC(SCC(=O)Nc2ccc(C)c(Cl)c2)=C(C#N)C1c1ccco1 (stereo not drawn)	0	0	0	4.2	0
COc1ccc(C(=O)NN2CC(O)=C(c3nc4ccccc4n3C)C2=N)cc1OC	0	0	0	0	0
OCC1(Cc2ccccc2)CCN(Cc2cnn(-c3ccccc3F)c2)CC1	0	-	88	-	0
Fc1ccc(Nc2cccc3nccnc23)cc1	0	0	50.4	0	0
Cc1ccc(CNC(=O)C(Cc2ccccc2)NS(=O)(=O)c2cccs2)cc1 (stereo not drawn)	0	0	59	0	0
O=C(CSc1nnnn1-c1ccccc1)N1N=CCC1c1ccccc1 (stereo not drawn)	0	0	0	0	0
Cc1ccc(C2=NNC(=O)C(P(=O)(c3ccccc3)c3ccccc3)C2)cc1 (stereo not drawn)	0	-	0	-	0
C=CCOC(=O)c1sc(NC(=O)c2ccc(OC)cc2)nc1C	0	-	0	-	0
CCn1c(SCC(=O)Nc2ccc3c(c2)c2ccccc2n3CC)nnc1-c1ccco1	0	0	72	0	0
N/C(=N\OC(=O)CCC1CCCC1)c1cccc([N+](=O)[O-])c1	0	0	0	0	0
CC1CCN(CCCNC(=O)c2cc3c(=O)n(C)c4ccccc4c3n2C)CC1	0	0	62.6	0	0
CCOC(=O)c1ccc(N2N=C(C)/C(=C/C=C/c3ccco3)C2=O)cc1	0	0	0	0	0

Compound activity: PubChem BioAssay, several laboratories
